Source: PubChem (The Scripps Research Institute Molecular Screening Center)
An excerpt weighted towards active compounds, which were near 1.7% of everything screened.
CHO-K1 Ca ag – M1 agonist counterscreen hit in parental CHO-K1 cells. actives 0.48% (n = 360,000). AID 602248. activation, % at 3 µM. Fluo-8 calcium fluorescence; scaled to maximal ATP response, vehicle zero; in the data active = activation above about 15%;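 also: untransfected CHO-K1 host cells lacking M1 receptor as counterscreen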
CHO-K1 Ca antag – M1 antagonist counterscreen hit in parental CHO-K1 cells; ATP-induced calcium, Fluo-8 fluorescence; inhibition, % at 3 µM; actives 0.6% (n = 360,000); AID 602250;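 active = inhibition above a per-plate cutoff, the plate's mean sample inhibition plus 3 SD, cut at about 24% in these data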
CHRM5 agonist – agonists of human muscarinic M5 receptor (CHRM5). actives 0.19% (n = 360,000). CHO-K1 hM5 cells, Fluo-8 calcium fluorescence; 0% DMSO wells, 100% maximal acetylcholine response. activation, % at 3 µM. P08912;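 active = activation above the run's mean over test compounds plus 3 SD, cut at about 23% in these data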;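 also: signal is peak over basal fluorescence ratio across the kinetic read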
Target sequence (P08912 whole entry, looked up): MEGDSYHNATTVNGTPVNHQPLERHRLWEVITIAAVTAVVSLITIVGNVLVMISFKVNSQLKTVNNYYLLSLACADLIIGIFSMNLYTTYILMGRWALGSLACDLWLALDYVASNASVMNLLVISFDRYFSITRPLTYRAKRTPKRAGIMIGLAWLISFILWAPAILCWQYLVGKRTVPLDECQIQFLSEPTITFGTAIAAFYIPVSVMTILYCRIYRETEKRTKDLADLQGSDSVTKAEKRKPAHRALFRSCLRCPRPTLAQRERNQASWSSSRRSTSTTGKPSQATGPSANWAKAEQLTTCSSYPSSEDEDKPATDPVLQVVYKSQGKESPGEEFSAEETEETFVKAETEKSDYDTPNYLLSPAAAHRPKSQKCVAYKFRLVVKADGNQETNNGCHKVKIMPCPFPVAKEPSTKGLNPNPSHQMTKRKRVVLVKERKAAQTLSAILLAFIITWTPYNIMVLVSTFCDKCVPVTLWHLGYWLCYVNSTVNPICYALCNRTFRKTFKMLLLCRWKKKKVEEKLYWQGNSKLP
M1 PAM parental – nonselective activator or artifact in parental CHO-K1 calcium assay. actives 0.02% (n = 360,000). activation, % at 3 µM. ATP EC20, Fluo-8 calcium fluorescence; 0% at ATP EC20, 100% at ATP max;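 active = activation above the run cutoff, the mean activation of all test compounds plus 3 SD, cut at about 40% in these data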;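 also: peak over basal fluorescence ratio in a 140 s read after ATP addition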
M5 PAM – positive allosteric modulators of human muscarinic M5 receptor. activation, % at 3 µM. actives 0.3% (n = 360,000). AID 624038. CHO-K1 hM5, Fluo-8 calcium, ACh EC20 PAM; 0% = ACh EC20, 100% = ACh EC100. P08912;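 active = activation above the run cutoff, the mean activation of all test compounds plus 3 SD, cut at about 18% in these data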
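Assay system: CHO-K1 hM5 cells. Also added: acetylcholine at EC20 concentration, added after compound. Dosing: 3 µM, single dose. Times: compound preincubation 140 s before EC20 acetylcholine addition. Signal: Fluo-8 calcium fluorescence. Measure: % activation relative to EC20 and EC100 ACh responses. Repeats: singlicate, one well per test compound.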
M5 antag – antagonists of human muscarinic M5 receptor (CHRM5); P08912; CHO-hM5 cells, Fluo-8 calcium fluorescence, ACh EC80; inhibition, % at 3 µM; actives 0.59% (n = 360,000);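 active = inhibition above a per-plate cutoff, the mean of that plate's test compounds plus 3 SD, cut at about 27% in these data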
Of the large screens only hits and unclear results are named; the others gave an inactive call.

CCOC(=O)N1CCN(c2c(-c3ccc(C(C)C)cc3)c(=O)c2=O)CC1	CHO-K1 Ca antag 26
O=C(O)C1C2C=CC(C2)C1C(=O)Nc1cccc(Cl)c1 (stereo unspecified)	none
O=C(CCl)N(c1ccccc1)C1CCS(=O)(=O)C1 (stereo unspecified)	CHO-K1 Ca ag 23
CSc1nc(N)nc2c1ncn2C1OC(CO)C(O)C1O (stereo unspecified)	M5 antag 33
Cc1ccc(C(=O)NNC(=O)c2ccco2)cc1	none
CCN(CC(=O)Nc1ccccc1OC)C(=O)C1CCCC1	none
COCCNc1nc(N2CCCCC2)c2cnn(C)c2n1	M5 PAM 18
CC(=O)Nc1nc(=S)n(-c2ccccc2)[nH]1	none
C[N+](C)(C)CC(=O)N/N=C/c1c2ccccc2cc2ccccc12	CHRM5 agonist 32
COc1ccc(/C=C2\SC(=O)NC2=S)cc1OC	CHO-K1 Ca ag 21
COc1cccc(C(=O)CSc2nnc(COc3cccc4cccnc34)o2)c1	none
Cn1c(CSCc2ccc(F)cc2)nnc1SCC(=O)Nc1nccs1	CHO-K1 Ca antag 26
CC(C)N(CC#CCC1(O)c2ccccc2-c2ccccc21)CCO	none
COc1ccc(S(=O)(=O)Nc2ccc(NC(C)=O)cc2)cc1OC	none
CC(=O)N1CCc2cc(Br)cc(S(=O)(=O)N3CCN(C(=O)c4ccco4)CC3)c21	CHO-K1 Ca antag 24
O=C(CC1S/C(=N\S(=O)(=O)c2ccccc2)N(c2ccccc2)C1=O)Nc1ccc(F)cc1 (stereo unspecified)	none
CN(c1cc(Cl)c2c(c1)OCO2)c1cc2c(c3c1ccn3C)C1CCC2C1 (stereo unspecified)	CHO-K1 Ca antag 27
O=C(O)c1ccc2c(=O)n3c(nc2c1)/C(=C/c1cccc(O)c1)CC3	none
O=C(NCC1COc2ccccc2O1)C1CCCN(S(=O)(=O)c2cccc3nsnc23)C1 (stereo unspecified)	none
CC(C)(C)c1cc(CCC(=O)NNC(=S)NC(=O)c2ccccc2)cc(C(C)(C)C)c1O	CHO-K1 Ca ag 56, CHO-K1 Ca antag 30
O=C(O)CCn1ccc2cc(S(=O)(=O)N3CCCCCC3)ccc21	M5 PAM 19
O=C(NNC(=S)NC(=O)c1ccc(Br)cc1)c1cccc([N+](=O)[O-])c1	CHO-K1 Ca ag 21
CCOc1ccc(NC(=O)CN2C(=O)S/C(=C/c3cccn3C)C2=O)cc1	M5 antag 28
O=C(Nc1ccc(Cl)c(Cl)c1)Oc1ccc(NC(=O)c2ccco2)cc1	CHO-K1 Ca antag 34.0
CCCCCCCCOc1ccc(C2OC34CCCCC3C(C#N)(C#N)C2(C#N)C(=N)O4)cc1 (stereo unspecified)	none
O=C(C1CCCO1)N1CCN(c2ccc(F)cc2)CC1 (stereo unspecified)	none
Cc1ccc(N(Cc2ccco2)C(=O)c2ccc(N3CCCCC3)c([N+](=O)[O-])c2)cc1	CHO-K1 Ca antag 25
CC(=O)Nc1ccc(NC(=O)CCCSc2nc3ccccc3[nH]2)cc1	none
CCOc1cccc2cc(C(=O)Oc3ccc(OC)cc3)c(=O)oc12	CHO-K1 Ca ag 16
O=C1CCC(C(=O)N2CCCO2)CN1Cc1cccc(C(F)(F)F)c1 (stereo unspecified)	M5 PAM 19
Cc1c(/C=N/NC(=O)c2sc3ccccc3c2Cl)cnn1C	CHO-K1 Ca antag 26
COc1ccc(NC(=O)CN2CCN(c3ccccc3)CC2)cc1	none
CC(Oc1ccccc1)C(=O)OCC(=O)Nc1sccc1C(N)=O (stereo unspecified)	none
COc1cccc(C2SCC(=O)N2c2ccc(Br)cc2)c1OC (stereo unspecified)	M5 antag 34.7
COc1ccc(CNc2ncnc3c2[nH]c2ccccc23)cc1	CHO-K1 Ca ag 19
O=Nc1ccc(NOC(=O)c2ccccc2Br)cc1	none
O=C(/C=C/Sc1ccc(C(F)(F)F)cn1)c1ccccc1	none
